Sampled rows, rich in hits. Any-hit rate of the full collection: about 3.5%.
RGS4 act – RGS4 potentiation or activation | HEK293 M3R/inducible RGS4, carbachol calcium flux Fluo4; stronger effect = lower value | B-score at 10 µM | 0.92% of 310,000 active | AID 463111;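 active = B-score of the integrated calcium signal more than 4 SD below the library mean, with starting fluorescence not abnormally high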;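 note: negative B-score means reduced calcium response which marks RGS4 activation or potentiation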
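Material: Inducible-RGS4 HEK293 cells carrying M3 receptor; also added: carbachol at ECmax as muscarinic agonist stimulus; incubation: compound preincubation 20 min at room temperature before agonist; signal: Fluo4-AM (2 µM) calcium-flux fluorescence, kinetic read; measure: integrated calcium ratio converted to B score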
MrgX1 agonist – human MrgX1 receptor agonism, primary screen. B-score at 10 µM. 0.44% of 310,000 active. MrgX1-HEK293 cells, Fluo-4 calcium fluorescence, agonist mode; stronger effect = higher value. Q96LB2;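 active = calcium response B-score plate-corrected fluorescence ratio at least 3 library SD, with starting fluorescence B-score inside 5 SD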
Target sequence (Q96LB2 whole entry, looked up): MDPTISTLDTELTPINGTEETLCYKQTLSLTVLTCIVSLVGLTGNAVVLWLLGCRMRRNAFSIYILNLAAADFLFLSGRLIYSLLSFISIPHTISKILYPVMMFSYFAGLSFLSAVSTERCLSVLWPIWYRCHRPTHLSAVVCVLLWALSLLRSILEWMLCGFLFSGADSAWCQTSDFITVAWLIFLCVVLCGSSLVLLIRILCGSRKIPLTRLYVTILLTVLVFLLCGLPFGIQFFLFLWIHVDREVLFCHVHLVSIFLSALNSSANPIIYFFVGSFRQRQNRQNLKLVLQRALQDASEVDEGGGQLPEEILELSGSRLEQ
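System – MrgX1-expressing HEK293 cells · Incubation – cells plated overnight, dye loaded 0.5 h 37 °C, 0.5 h room temperature · Technique – kinetic Fluo-4 NW fluorescence of intracellular calcium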
MrgX1 antag – antagonists of human MrgX1 receptor | Q96LB2 | MRGX1-HEK293 calcium flux, Fluo-4, BAM8-22 antagonism; stronger effect = lower value | B-score at 10 µM | 1.3% of 310,000 active | AID 588676;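 active = calcium-response B-score plate-corrected more than 3 library SD below zero, starting fluorescence within 5 deviations, no agonist response on first addition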;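 note: peak minus trough fluorescence over baseline after final BAM8-22 challenge near maximal dose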
MrgX1 allo act – human MrgX1 positive allosteric modulation, primary screen; 0.63% of 310,000 active; AID 588675; Q96LB2; MrgX1-HEK293, Fluo-4 calcium flux, FDSS; stronger effect = higher value; B-score at 10 µM;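 active = plate-corrected calcium response at least 3 library SD above typical, normal starting fluorescence, not activating the receptor alone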;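 note: compound read alongside a low EC10 to EC30 dose of BAM8-22 agonist; peak minus trough fluorescence over baseline measured at the second addition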
RGS4 block – human RGS4 inhibition; P49798; HEK293 M3R/RGS4 inducible, Fluo-4 calcium flux; stronger effect = higher value; triggered by carbachol at its EC20; B-score at 10 µM; 0.45% of 310,000 active;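 active = B-score, a plate-corrected calcium signal, over three deviations above library mean, with baseline fluorescence within five deviations of library mean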;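 note: RGS4 expression induced by doxycycline in cells with stable M3 receptor; B-score is computed from the integrated fluorescence ratio over baseline after carbachol; higher B-score means a larger calcium signal and so more RGS4 inhibition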
Target sequence (P49798 whole entry, looked up): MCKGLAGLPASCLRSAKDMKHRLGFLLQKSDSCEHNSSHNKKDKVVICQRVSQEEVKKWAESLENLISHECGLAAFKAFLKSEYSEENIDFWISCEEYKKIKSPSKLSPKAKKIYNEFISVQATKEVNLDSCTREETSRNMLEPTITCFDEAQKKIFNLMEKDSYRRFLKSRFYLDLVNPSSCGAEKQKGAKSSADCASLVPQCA
MrgX1 ant reconf – confirmation of human MrgX1 receptor antagonists. shares compounds with MrgX1 antag. MrgX1-HEK293, BAM8-22 calcium flux, Fluo-4; stronger effect = lower value. remaining BAM8-22 calcium response % of control (stronger effect = lower value), % at 10 µM. 19% of 2,300 active;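 active = remaining agonist calcium response no higher than 100% minus 3 SD of agonist-only control wells, with starting fluorescence near control levels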;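 note: agonist BAM8-22 given at a near maximal EC90 to ECmax level; peak minus minimum fluorescence divided by baseline after agonist addition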
HEK293 Ca flux – counter-screen for MrgX1 antagonists: effect in parental HEK293 cells; 2% of 4,000 active; fluorescence ratio F(max-min)/F0 at 10 µM; Fluo-4 calcium fluorescence, FDSS; shares compounds with MrgX1 antag;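 active = duplicate-averaged calcium fluorescence ratio at least three times the standard deviation of buffer wells, a nonspecific response in parental cells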
HEK293 Ca counter – activity in parental HEK293 cells without MrgX1; shares compounds with MrgX1 antag; parental HEK293 calcium flux, Fluo-4 fluorescence ratio; stronger effect = higher value; fluorescence ratio F(max-min)/F0 at 10 µM; 0.4% of 4,000 active; AID 624114;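 active = calcium fluorescence ratio, averaged over duplicates, at least 3 SD of the buffer-well ratio, meaning a nonspecific response in receptor-free cells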;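 note: untransfected parental HEK293 lacking MrgX1 used as counterscreen for MrgX1 allosteric activators; fluorescence change taken during the second addition on a kinetic imager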
HEK293 Ca cntr2 – MrgX1 activator counter-screen hit in parental HEK293 cells; shares compounds with MrgX1 antag; Fluo-4 calcium fluorescence (FDSS); stronger effect = higher value; fluorescence ratio F(max-min)/F0 at 10 µM; 8.7% of 4,000 active; AID 624115;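 active = calcium fluorescence ratio at least three times the spread of buffer wells, meaning a non-specific response in parental cells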
Large screens that a line does not name were inactive (follow-up assays come after a bar, where shown).

O=C(COc1cccc(NC(=O)c2cccs2)c1)c1ccc(F)cc1	MrgX1 antag -4.9 | MrgX1 ant reconf inactive | HEK293 Ca flux inactive | HEK293 Ca counter inactive | HEK293 Ca cntr2 inactive
CC1(c2ccc(OC(F)F)cc2)NC(=O)N(CC(=O)Nc2ccc(S(N)(=O)=O)cc2)C1=O (stereo unspecified)	MrgX1 antag -6.9 | MrgX1 ant reconf inactive | HEK293 Ca flux inactive | HEK293 Ca counter inactive | HEK293 Ca cntr2 inactive
CCC(C)c1ccccc1NC(=O)COC(=O)c1ccc2[nH]c3c(c2c1)CCCC3 (stereo unspecified)	MrgX1 antag -7.45 | MrgX1 ant reconf inactive | HEK293 Ca flux inactive | HEK293 Ca counter inactive | HEK293 Ca cntr2 inactive
CC1(C)CC2CC(C)(CN2CC(=O)C(C#N)c2ccccc2)C1 (stereo unspecified)	MrgX1 antag -8.7 | MrgX1 ant reconf inactive | HEK293 Ca flux inactive | HEK293 Ca counter inactive | HEK293 Ca cntr2 inactive
CC(=O)N1CN(CCCn2ccnc2)Cc2c1sc1c2CCCC1	MrgX1 antag -5.8 | MrgX1 ant reconf inactive | HEK293 Ca flux inactive | HEK293 Ca counter inactive | HEK293 Ca cntr2 inactive
O=C(CSc1ccc(Br)cc1)Nc1ccc(N2CCOCC2)cc1	none
CCCSCC(=O)Nc1ncc2c(n1)-c1ccccc1CC2	MrgX1 antag -4.7 | MrgX1 ant reconf 75% | HEK293 Ca flux inactive | HEK293 Ca counter inactive | HEK293 Ca cntr2 inactive
CC(C)(C)CC(=O)Nc1ccc(-c2nnc3n2CCCCC3)cc1	none
O=C(CC1C(=O)NCCN1Cc1cccc(F)c1)NCCCOc1cccnc1 (stereo unspecified)	none
CC(Cc1cccs1)NC(=S)Nc1ccc(Cl)c(Cl)c1 (stereo unspecified)	MrgX1 antag -6.8 | MrgX1 ant reconf inactive | HEK293 Ca flux inactive | HEK293 Ca counter inactive | HEK293 Ca cntr2 inactive
COc1ccc(CN2CN=C(Nc3nc4ccccc4s3)NC2)cc1	MrgX1 antag -7.47 | MrgX1 ant reconf 57.0% | HEK293 Ca flux inactive | HEK293 Ca counter inactive | HEK293 Ca cntr2 inactive
O=Cc1ccc(C(=O)OCC(=O)NCCC2=CCCCC2)cc1	none
O=C1C(Cl)=C(NCCCO)C(=O)c2ccccc21	none
CCCS(=O)(=O)c1c(S(=O)(=O)CCC)c2cnccn2c1C(=O)c1ccc(CC)cc1	none
O=C(c1ccc(Cl)c(S(=O)(=O)N2CCCCCC2)c1)N1CCN(c2ccccc2O)CC1	MrgX1 antag -4.82 | MrgX1 ant reconf 80.2% | HEK293 Ca flux inactive | HEK293 Ca counter inactive | HEK293 Ca cntr2 inactive
CN(C)c1ccnc2sc3c(=O)n(-c4ccccc4)cnc3c12	MrgX1 antag -4.62 | MrgX1 ant reconf inactive | HEK293 Ca flux inactive | HEK293 Ca counter inactive | HEK293 Ca cntr2 inactive
Cc1ccc2nsnc2c1NC(=O)COc1ccccc1F	MrgX1 antag -6.1 | MrgX1 ant reconf 84% | HEK293 Ca flux inactive | HEK293 Ca counter inactive | HEK293 Ca cntr2 inactive
COc1ccc(S(=O)(=O)N2CCN(C(=O)C3CCCO3)CC2)cc1 (stereo unspecified)	none
Cc1ccc(-c2nnc(CCC(=O)NCc3csc(C)n3)o2)s1	none
CC(=Nc1ccccc1C)C1=C(O)CSC1=O	MrgX1 antag -5.4 | MrgX1 ant reconf inactive | HEK293 Ca flux inactive | HEK293 Ca counter inactive | HEK293 Ca cntr2 inactive
CCN(CC)CCCNC(=O)CN1N=C(c2ccc(OC)cc2)CCC1=O	none
Cc1ccc(NC(=O)Nc2ccc(F)c(Cl)c2)cc1	MrgX1 antag -6.8 | MrgX1 ant reconf 62% | HEK293 Ca flux inactive | HEK293 Ca counter inactive | HEK293 Ca cntr2 inactive
CC1(C(=O)NCCN2CCOCC2)C=CC2(CCCCC2)N1C(=O)c1ccccc1 (stereo unspecified)	MrgX1 antag -6.8 | MrgX1 ant reconf 83% | HEK293 Ca flux inactive | HEK293 Ca counter inactive | HEK293 Ca cntr2 inactive
CCOC(=O)COc1ccc(S(=O)(=O)NCC2CCCO2)cc1 (stereo unspecified)	MrgX1 antag -4.7 | MrgX1 ant reconf inactive | HEK293 Ca flux inactive | HEK293 Ca counter inactive | HEK293 Ca cntr2 inactive
O=C(CCNC(=O)c1ccc(Cl)cc1)NCC(c1ccco1)N1CCCCC1 (stereo unspecified)	none
CC1=C(C(=O)c2ccccc2)C(c2ccc(N3CCOCC3)cc2)NC(=O)N1 (stereo unspecified)	MrgX1 antag -8.1 | MrgX1 ant reconf 73% | HEK293 Ca flux inactive | HEK293 Ca counter inactive | HEK293 Ca cntr2 inactive
COc1ccc2nc(C)cc(NCc3ccc(F)cc3)c2c1	MrgX1 antag -8.4 | MrgX1 ant reconf inactive | HEK293 Ca flux inactive | HEK293 Ca counter inactive | HEK293 Ca cntr2 inactive
CC1(C)NC(=O)N(CC(=O)N2CCN(c3cccc(C(F)(F)F)c3)CC2)C1=O	MrgX1 antag -6.5 | MrgX1 ant reconf 67% | HEK293 Ca flux inactive | HEK293 Ca counter inactive | HEK293 Ca cntr2 inactive
O=C(NCCN1CCOCC1)c1ccc2c(c1)ncn2C1CCCCC1	MrgX1 antag -6.84 | MrgX1 ant reconf inactive | HEK293 Ca flux inactive | HEK293 Ca counter inactive | HEK293 Ca cntr2 inactive
Cc1ccc(C(=O)Nc2cccc(C(F)(F)F)c2)cc1NC(=O)c1csc(-c2ccncc2)n1	none
O=C(CSc1nc(-c2ccc(F)cc2)cs1)N1CCOCC1	MrgX1 antag -9.2 | MrgX1 ant reconf inactive | HEK293 Ca flux inactive | HEK293 Ca counter inactive | HEK293 Ca cntr2 inactive
Cc1ccc(S(=O)(=O)c2nc(-c3ccccc3)oc2N2CCC(C(N)=O)CC2)cc1	none
CC(=O)/C(=N\Nc1ccccc1)Oc1ccc(Br)cc1	none
COc1ccc(C(=O)COC(=O)CCN2C(=O)C3C4CC(C(Br)C4Br)C3C2=O)cc1 (stereo unspecified)	MrgX1 antag -5.41 | MrgX1 ant reconf inactive | HEK293 Ca flux inactive | HEK293 Ca counter inactive | HEK293 Ca cntr2 inactive
CC(=O)NC1C(=O)N(CCN2CCOCC2)c2ccc(F)cc21 (stereo unspecified)	MrgX1 antag -5.35 | MrgX1 ant reconf 60.5% | HEK293 Ca flux inactive | HEK293 Ca counter inactive | HEK293 Ca cntr2 inactive
CCn1c(SCC(N)=O)nc2sc3c(c2c1=O)CCN(C)C3	none
COc1ccc(NC2CCCN(C(=O)c3ccccc3C(F)(F)F)C2)cc1 (stereo unspecified)	none
CC(C)(C)CC(=O)Nc1cc2c3c(c1)CCC(=O)N3CCC2	MrgX1 antag -4.93 | MrgX1 ant reconf inactive | HEK293 Ca flux inactive | HEK293 Ca counter inactive | HEK293 Ca cntr2 inactive
NC(=O)C1CCN(C(=O)NC2CC(=O)N(c3ccc4c(c3)OCCO4)C2)CC1 (stereo unspecified)	MrgX1 antag -6.95 | MrgX1 ant reconf inactive | HEK293 Ca flux inactive | HEK293 Ca counter inactive | HEK293 Ca cntr2 inactive
CCCCc1nnc(NC(=O)c2ccc3[nH]c(=O)c(=O)[nH]c3c2)s1	none
